The structures appear in SMILES notation. Residues, ends and D or L forms follow the SMILES beside them.

These results are taken from ChEMBL document CHEMBL1146626, “The stability of pseudopeptides bearing sulfoximines as chiral backbone modifying element towards proteinase K” (Bioorg Med Chem Lett, 2003).

Data set [1] concerns Proteinase K (Tritirachium album). Put plainly: Amount of proteinase K required to release folin positive amino acids at a substrate concentration of 304 uM.
Data set [2] in a line: Rate constant for the compound at a substrate concentration of 218 uM was determined. In kind it is ADME. Put shortly: (§1)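 Substrate incubated at 37 °C with Proteinase K in 30 mM Tris–HCl, 1 mM CaCl2, pH 8.0. Aliquots were taken at several times, snap-frozen in liquid nitrogen and held at -20 °C. Thawed samples went straight onto C-18 RP-HPLC, eluted with water then a gradient to 70% CH3CN. Substrate and cleavage products were tracked by UV at 210 nm against retention times.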

Data set [3] is described as follows: Half-life period at a substrate concentration of 218 uM was determined. In kind it is ADME. In short, it runs like this: as §1
The nature of data set [4]: Relativity constant at a substrate concentration of 218 uM. In kind it is ADME. In short, it runs like this: as §1
Data set [5] in a line: Rate constant for the compound at a substrate concentration of 262 uM was determined; No cleavage. In kind it is ADME. Put shortly:
as §1

Data set [6] in a line: Relativity constant at a substrate concentration of 304 uM. In kind it is ADME. In short, it runs like this:
as §1

Data set [7] can be described thus: Rate constant for the compound at a substrate concentration of 304 uM was determined. In kind it is ADME. Put shortly:
as §1

Data set [8] can be described thus: Half-life period at a substrate concentration of 304 uM was determined. In kind it is ADME. In short, it runs like this:
as §1

A short description of data set [9]: Relativity constant at a substrate concentration of 304 uM.

Take `N[C@@H](Cc1ccccc1)C(=O)N[C@@H](Cc1ccccc1)C(=O)N[C@@H](Cc1ccccc1)C(=O)O` (H-Phe-Phe-Phe-OH): the Activity in data set [1] is 1.5 mAU ml-1. The K obs in data set [2] is 1.11 h⁻¹. Also, the half-life (commonly the time in which the quantity being followed falls by half) at 218 µM in [3] is 37.5 min. For the same compound, the Krel in [4] was 0.59.
`N=[S+]([O-])(CC(=O)N[C@@H](Cc1ccccc1)C(=O)O)c1ccccc1` (some centres undefined): the K obs result in data set [5] is listed as “No cleavage”. The same compound showed an Activity in [1] of 300 mAU ml-1.
In data set [1], `N[C@H](Cc1ccccc1)C(=O)N=[S+]([O-])(CC(=O)N[C@H](Cc1ccccc1)C(=O)O)c1ccccc1` (some centres undefined) came in with an Activity of 30 mAU ml-1. The Krel in data set [6] was determined as 0.73. Besides, in [7], the K obs is 2.72 h⁻¹. This compound showed a half-life at 304 µM in data set [8] of 15.3 min.
`N[C@@H](Cc1ccccc1)C(=O)N=[S+]([O-])(CC(=O)N[C@@H](Cc1ccccc1)C(=O)O)c1ccccc1` (some centres undefined): the Activity in data set [1] amounted to 3 mAU ml-1. In addition, the K obs in data set [7] was determined as 3.75 h⁻¹. Besides, in data set [8], the half-life at 304 µM was found to be 11.1 min. This compound also displayed a Krel in [9] of 1.
